Columns and labels:
Hepatitis B virus [1] = assay: Antiviral activity against HBV infected in human HepG2(2.2.15) cells assessed as inhibition of HBV DNA replication after 9 days by PCR; assay type: functional, organism-based; conditions: Hepatitis B virus, HepG2 2.2.15, 216 h; read-out: IC50
[2] = Selectivity index, ratio of CC50 for human HepG2(2.2.15) cells to IC50 for HBV infected in human HepG2(2.2.15) cells assessed as inhibition of HBeAg; assay type: functional
[3] = Selectivity index, ratio of CC50 for human HepG2(2.2.15) cells to IC50 for HBV infected in human HepG2(2.2.15) cells assessed as inhibition of HBV DNA replication; assay type: functional
[4] = Selectivity index, ratio of CC50 for human HepG2(2.2.15) cells to IC50 for HBV infected in human HepG2(2.2.15) cells assessed as inhibition of HBsAg; assay type: functional
Method in brief: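 MTT at 5 g/L added 4 h before lysis in 10% SDS/50% DMF, pH 7.2, with OD read at 570 nm. IC50: HBsAg in day-9 supernatants measured by ELISA. SI = CC50/IC50.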

Hepatitis B virus [5] = assay: Antiviral activity against HBV infected in human HepG2(2.2.15) cells assessed as inhibition of HBeAg level after 9 days by ELISA; assay type: functional, organism-based; conditions: HepG2 2.2.15, 216 h
[6] = Cytotoxicity against human HepG2(2.2.15) cells; assay type: cell-based
Hepatitis B virus [7] = assay: Antiviral activity against HBV infected in human HepG2(2.2.15) cells assessed as inhibition of HBsAg level after 9 days by ELISA; assay type: functional, organism-based; conditions: HepG2 2.2.15, 216 h

Structure (SMILES)	IC50 (Hepatitis B virus [1]) [µM]	Ratio CC50/IC50 [2]	Ratio CC50/IC50 [3]	Ratio CC50/IC50 [4]	IC50 (Hepatitis B virus [5]) [µM]	CC50 [6] [µM]	IC50 (Hepatitis B virus [7]) [µM]
CCCCn1cc(C(=O)c2ccc(OC)cc2O)ccc1=O	28.6	<0.5	2.34	<0.5	> 133	67	> 133
CCCCCn1cc(C(=O)c2ccc(OC)cc2O)ccc1=O	20	2.03	3.95	1.72	39	79	46
COc1ccc(/C(=N/C2CC2)c2ccc(=O)n(C3CC3)c2)c(O)c1	> 462	16.4	<0.35	1.33	10	164	123
COc1ccc(/C(=N/Cc2cccc(F)c2)c2ccc(=O)n(Cc3cccc(F)c3)c2)c(O)c1	2.1	16	3.81	0.62	0.5	8	13
COc1ccc(/C(=N/Cc2ccc(F)cc2)c2ccc(=O)n(Cc3ccc(F)cc3)c2)c(O)c1	64.5	<0.12	0.15	<0.12	> 86.9	10	> 86.9
COc1ccc(/C(=N/C2CCCCC2)c2ccc(=O)n(C3CCCCC3)c2)c(O)c1	4	5.45	96.75	1.93	71	387	201
COc1ccc(C(=O)c2ccc(=O)n(-c3cccc(C)c3)c2)c(O)c1	0.8	530	198.75	5.48	0.3	159	29
COc1ccc(C(=O)c2ccc(=O)n(-c3ccc(C)cc3)c2)c(O)c1	5	>59.7	>23.9		2	> 119	> 119
CCC/N=C(\c1ccc(=O)n(CCC)c1)c1ccc(OC)cc1O	33.8	<1	3.55	<1	> 122	120	> 122
COc1ccc(C(=O)c2ccc(=O)n(C(C)C)c2)c(O)c1	170	<0.82	4.09	0.82	> 846	696	846
COc1ccc(C(=O)c2ccc(=O)n(C3CCCCC3)c2)c(O)c1	99.6	20.55	0.15	0.15	0.73	15	99
COc1ccc(C/N=C(\c2ccc(=O)n(Cc3ccc(OC)cc3)c2)c2ccc(OC)cc2O)cc1	1	16	32	0.89	2	32	36
COc1ccc(/C(=N/Cc2ccc(F)cc2F)c2ccc(=O)n(Cc3ccc(F)cc3F)c2)c(O)c1	3	0.25	3.33	0.77	40	10	13
CCOc1ccc(-n2cc(C(=O)c3ccc(OC)cc3O)ccc2=O)cc1	0.206	>1.99	>532		55	> 110	> 110
COc1ccc(C(=O)c2ccc(=O)n(-c3cc(C)ccc3C)c2)c(O)c1	0.5	0.01	1	0.04	38	0.5	13
COc1ccc(C(=O)c2ccc(=O)n(-c3ccc(C(C)=O)cc3)c2)c(O)c1	11.2	0.17	11.88	<1.21	774	133	> 110
COc1ccc(/C(=N/Cc2ccc(F)c(F)c2)c2ccc(=O)n(Cc3ccc(F)c(F)c3)c2)c(O)c1	97.5	<0.5	2.07	0.41	> 403	201	496

From ChEMBL document CHEMBL1156796, “Design, synthesis, and antihepatitis B virus activities of novel 2-pyridone derivatives” (J Med Chem, 2010)
